Assay outcomes from PubChem BioAssay.
A selection: hits, their analogues and other compounds. The true share with any hit is near 5.1%.
APP 5'UTR act = APP 5'UTR luciferase reporter activation; hit rate 1% among 190,000; SH-SY5Y APP 5'UTR luciferase reporter, luminescence; zero percent = DMSO vehicle wells; activation, % at 2 µM;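 active = activation above a set limit, based on mean plus 3 SD of controls, cut at about 140% in these data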
STAT1 inh = STAT1 signaling inhibition | NIH 3T3 STAT1-luciferase reporter, IFN-gamma, luminescence | inhibition, % at 5.5 µM | hit rate 0.35% among 200,000;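 active = inhibition above a set limit, the mean inhibition across all tested compounds plus 3 SD, cut at about 34% in these data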;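 note: 0% = IFN-gamma with DMSO and 100% = IFN-gamma with 300 µM nifuroxazide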
STAT3 activator = STAT3 signaling activation. U3A cells, IL-6 STAT3-luciferase reporter, luminescence; 100% = signal with IL-6 EC80 alone. activation (% of control), % at 5.6 µM. hit rate 0.91% among 190,000;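 active = activation above the screen-wide mean of compound activation plus 3 SD, cut at about 130% in these data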;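 note: 0% = background luminescence of wells with medium and substrate only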
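Material: human U3A cells carrying STAT3-luciferase construct. Measured by: reporter luminescence signal. Timing: compound 1 h, then IL-6 6 h at 37 °C.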
STAT3 inh = inhibitors of IL-6 induced STAT3 signaling; U3A cells, IL-6 STAT3-luciferase reporter, luminescence; host cell line lacks STAT1; inhibition, % at 5.5 µM; hit rate 0.89% among 190,000; AID 862;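 active = inhibition above the mean inhibition across all screened compounds plus 3 SD, cut at about 44% in these data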;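 note: 0% = DMSO only wells and 100% = 100 µM nifuroxazide control wells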
NF-kB neuron act = NF-kB expression increase, human neuronal cells; NF-kB reporter expression; stronger effect = higher value; fold change at 12.5 µM; hit rate 1.6% among 190,000; AID 1239; in the data active = fold change above about 3.3
STAT1 activator = STAT1 signaling activation; NIH 3T3 STAT1-luciferase reporter, IFN-gamma, luminescence; 100% = IFN-gamma alone, no compound; activation (% of control), % at 5.5 µM; hit rate 2.6% among 200,000;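 active = activation above the screen-wide mean activation plus 3 SD, cut at about 130% in these data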;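 note: raw ratio to IFN-gamma control signal so 100% means no change and 0% no light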
Numbers without * were called inactive.

Results for CC(=O)N1CCc2cc(S(=O)(=O)NCCC3=CCCCC3)ccc21 ?
APP 5'UTR act: -1; STAT1 inh: 17; STAT3 activator: 46; STAT3 inh: 65*; STAT1 activator: 89

Results for CCOCCc1nnc(NC(=O)Cc2c(F)cccc2Cl)s1 ?
APP 5'UTR act: -21; STAT1 inh: 14; STAT3 activator: 98; STAT3 inh: 5; NF-kB neuron act: 1.2; STAT1 activator: 87

What do the screens show for `CC1=Nc2cc(C(=O)NCc3ccco3)ccc2Sc2ccc(C)cc21`?
APP 5'UTR act: -96; STAT1 inh: 6; STAT3 activator: 134*; STAT3 inh: -44; NF-kB neuron act: 3.5*; STAT1 activator: 95

How did CN1CCN(C(=S)c2ccc(-c3cccc(Cl)c3Cl)o2)CC1 do in these assays?
APP 5'UTR act: 124; STAT1 inh: -50; STAT3 activator: 114; STAT3 inh: -11; NF-kB neuron act: 2.6; STAT1 activator: 144*

Results for CN(C)/C=C(\C#N)C(=O)N/N=C/c1ccccc1 ?
APP 5'UTR act: 15; STAT1 inh: -29; STAT3 activator: 106; STAT3 inh: 1; NF-kB neuron act: 2; STAT1 activator: 126

Results for COc1cccc(C(=O)NCc2ccc(-c3nc4ccccc4s3)cc2)c1 ?
APP 5'UTR act: 45; STAT1 inh: -16; STAT3 activator: 95; STAT3 inh: 12; NF-kB neuron act: 1.6; STAT1 activator: 114

How did Cc1ccccc1C(=O)Nc1ccc(N2CCCC2)cc1 do in these assays?
APP 5'UTR act: 7; STAT1 inh: -35; STAT3 activator: 93; STAT3 inh: 13; NF-kB neuron act: 2.1; STAT1 activator: 131*

Results for Nc1ccc(-c2nc3cc(N)ccc3s2)cc1 ?
APP 5'UTR act: 186*; STAT1 inh: 1; STAT3 activator: 86; STAT3 inh: 22; NF-kB neuron act: 5.3*; STAT1 activator: 99

Results for C/C(=N/OCO/N=C(\C)c1ccccc1)c1ccccc1 ?
APP 5'UTR act: 2; STAT1 inh: 1; STAT3 activator: 106; STAT3 inh: -7; NF-kB neuron act: 1.1; STAT1 activator: 99

Results for Cc1ccc(OCCN2CCN(C(=O)CCC(=O)Nc3nnc(C)s3)CC2)cc1 ?
APP 5'UTR act: -8; STAT1 inh: -10; STAT3 activator: 100; STAT3 inh: 4; NF-kB neuron act: 1.2; STAT1 activator: 109

How did C(=N\Nc1nc2ccccc2[nH]1)/c1ccccc1 do in these assays?
APP 5'UTR act: 128; STAT1 inh: -29; STAT3 activator: 84; STAT3 inh: 21; NF-kB neuron act: 1; STAT1 activator: 124

How did COc1ccc2c(C)cc(Sc3nnnn3-c3ccccc3)nc2c1 do in these assays?
APP 5'UTR act: -1; STAT1 inh: 1; STAT3 activator: 74; STAT3 inh: 32; NF-kB neuron act: 3.4*; STAT1 activator: 99

How did Clc1ccc(-c2cn3cccnc3n2)cc1 do in these assays?
APP 5'UTR act: 16; STAT1 inh: -35; STAT3 activator: 86; STAT3 inh: 16; NF-kB neuron act: 2.3; STAT1 activator: 133*

Results for O=C(Nc1ccccc1)Nc1ccc(Br)cc1F ?
APP 5'UTR act: 81; STAT1 inh: -33; STAT3 activator: 89; STAT3 inh: 12; NF-kB neuron act: 1.8; STAT1 activator: 130*

What do the screens show for `CC(=O)Nc1ccc2c(c1)ncn2C`?
APP 5'UTR act: 15; STAT1 inh: 7; STAT3 activator: 104; STAT3 inh: -3; NF-kB neuron act: 1.4; STAT1 activator: 98

What do the screens show for `Cc1ccc(C(=O)O/N=C(\N)c2nonc2N)cc1`?
APP 5'UTR act: 13; STAT1 inh: -38; STAT3 activator: 96; STAT3 inh: 0; NF-kB neuron act: 1; STAT1 activator: 134*

What do the screens show for `Cc1cccc(CSc2ccc(-c3ccco3)nn2)c1`?
APP 5'UTR act: 49; STAT1 inh: -37; STAT3 activator: 95; STAT3 inh: 4; NF-kB neuron act: 1.6; STAT1 activator: 133*

Results for O=C(Nc1cnc2ccccc2c1)c1ccncc1 ?
APP 5'UTR act: 133; STAT1 inh: -32; STAT3 activator: 97; STAT3 inh: 8; NF-kB neuron act: 3.5*; STAT1 activator: 130*

How did COCCNC(=O)CSc1nc2ccc(N3CCOCC3)cc2c(=O)n1Cc1ccc(OC)cc1 do in these assays?
APP 5'UTR act: 48; STAT1 inh: -23; STAT3 activator: 107; STAT3 inh: -3; NF-kB neuron act: 1.9; STAT1 activator: 121

Results for Fc1ccc(CSc2nnc3ccc(-c4ccncc4)nn23)cc1 ?
APP 5'UTR act: 10; STAT1 inh: 4; STAT3 activator: 94; STAT3 inh: 11; NF-kB neuron act: 0.93; STAT1 activator: 96

Results for COC(=O)[C@@H]1CCCN1C(=O)CCc1nnc(CCC2CCCCC2)o1 ?
APP 5'UTR act: 55; STAT1 inh: -42; STAT3 activator: 101; STAT3 inh: 4; NF-kB neuron act: 2.6; STAT1 activator: 139*

How did CCC1CO/C(=C(\C(Cl)=C(Cl)Cl)[N+](=O)[O-])N1 (stereo unspecified) do in these assays?
APP 5'UTR act: 1; STAT1 inh: 6; STAT3 activator: 99; STAT3 inh: 3; NF-kB neuron act: 1.1; STAT1 activator: 94

How did O=C(Nc1nnc(SCC(=O)N2CCCc3ccccc32)s1)c1cccc2ccccc12 do in these assays?
APP 5'UTR act: 7; STAT1 inh: 1; STAT3 activator: 105; STAT3 inh: -3; NF-kB neuron act: 0.92; STAT1 activator: 99

How did Cc1ccc(S(=O)(=O)N2CCN(C(=O)c3cc4c(C)nn(-c5ccccc5)c4s3)CC2)cc1 do in these assays?
STAT1 inh: 4; STAT3 activator: 101; STAT3 inh: -1; NF-kB neuron act: 0.73; STAT1 activator: 99

What do the screens show for `Nc1[nH]n(-c2ccccc2)c(=O)c1N=Nc1ccccc1[N+](=O)[O-]`?
APP 5'UTR act: 90; STAT1 inh: -43; STAT3 activator: 93; STAT3 inh: 9; NF-kB neuron act: 1.6; STAT1 activator: 139*

Results for CSc1ccc(C2c3[nH]c4ccccc4c3CCN2C(=O)c2ccnn2C)cc1 (stereo unspecified) ?
APP 5'UTR act: 71; STAT1 inh: -40; STAT3 activator: 150*; STAT3 inh: -50; NF-kB neuron act: 3; STAT1 activator: 137*

Results for Cc1ccc(C(=O)Nc2ccc(N3CCCC3)cc2)c(C)c1 ?
APP 5'UTR act: 8; STAT1 inh: -4; STAT3 activator: 92; STAT3 inh: 19; NF-kB neuron act: 1.1; STAT1 activator: 103

What do the screens show for `O=C(NNC1=C(C(=O)C(F)(F)F)CCC1)c1ccccc1Cl`?
APP 5'UTR act: 6; STAT1 inh: -5; STAT3 activator: 90; STAT3 inh: 9; NF-kB neuron act: 0.98; STAT1 activator: 104
